Measured values as given in ChEMBL document CHEMBL1212726, “Inhibition of a viral enzyme by a small-molecule dimer disruptor” (Nat Chem Biol, 2009).
Calls of active or inactive are those of the source.

Experiments:
[1] = test system: Human gammaherpesvirus 8; test: Inhibition of KSHV protease at 10 uM by fluorogenic activity assay
Summary of the method: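 Screen: protease at 2 μM final in 25 mM potassium phosphate pH 8, 150 mM KCl, 0.1 mM EDTA, 1 mM DTT. Compound at 10 μM final (1% DMSO) preincubated 30 min at 30°C. Ac-PVYtQA-ACC (P6) substrate added to 160 μM final. Fluorescence (ex 380/em 460 nm) followed 1 h at 30°C. Hit defined as ≥50% drop in initial velocity versus uninhibited control.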

[2] = Inhibition of KSHV protease by fluorogenic activity assay; design: species or system Human gammaherpesvirus 8
[3] = biological target: Granzyme B (Homo sapiens) (UniProt P10144); test: Inhibition of granzyme B-mediated aggregation at 30 uM after 30 mins by spectrophotometry in absence of Triton X-100
Granzyme B (Homo sapiens), sequence (P10144 whole entry): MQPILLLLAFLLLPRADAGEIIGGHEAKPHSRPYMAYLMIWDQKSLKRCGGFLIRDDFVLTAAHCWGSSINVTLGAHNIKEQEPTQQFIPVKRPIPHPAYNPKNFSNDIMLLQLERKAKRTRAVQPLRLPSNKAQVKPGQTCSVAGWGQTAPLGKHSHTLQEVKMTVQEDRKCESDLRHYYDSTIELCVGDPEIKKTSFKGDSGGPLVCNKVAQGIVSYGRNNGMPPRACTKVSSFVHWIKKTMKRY

[4] = biological target: Granzyme B (Homo sapiens) (UniProt P10144); test: Inhibition of granzyme B-mediated aggregation at 30 uM after 30 mins by spectrophotometry in presence of Triton X-100
[5] = test system: Human gammaherpesvirus 8; test: Ratio of Kcat to Km in KSHV protease at 10 uM
Summary of the method: (§1)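 Michaelis–Menten kinetics in 100 μl with 1 μM KSHV Pr in assay buffer. P6 substrate at 80, 40, 30, 20, 10, 6, 4 and 2 μM, crossed with inhibitor at 10, 7, 5, 3, 1 and 0 μM. Initial velocities converted at 2364 rfu per μM substrate. […] Mean ± s.d. (n=3).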

[6] = test system: Human gammaherpesvirus 8; test: Mixed inhibition of KSHV protease at 1 to 10 uM
Summary of the method: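 1 μM KSHV protease in pH 8 phosphate assay buffer with Ac-PVYtQA-ACC substrate at 80, 40, 30, 20, 10, 6, 4 and 2 μM, and inhibitor at 10, 7, 5, 3, 1 and 0 μM. Initial velocities were converted with 2364 rfu per μM substrate.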

[7] = test system: Human gammaherpesvirus 8; test: Ratio of Kcat to Km in KSHV protease at 5 uM; summary of the method: as §1
[8] = test system: Human gammaherpesvirus 8; test: Induction of KSHV protease dimerization disruption at 30 uM by size exclusion chromatography
Summary of the method: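 KSHV protease (S204G background) at 5 μM in 25 mM potassium phosphate pH 8, 150 mM KCl, 0.1 mM EDTA, 1 mM DTT, incubated with 30 μM compound for 30 min at 30°C (1% DMSO). Dimer and monomer were resolved by elution peaks. DMSO control.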

[9] = test system: Human betaherpesvirus 5; test: Inhibition of CMV protease at 10 uM by fluorogenic activity assay
Summary of the method: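 CMV protease, expressed from a provided plasmid, run in the KSHV Pr fluorogenic assay format with KSHV Pr buffer and reagents, including the P6 ACC hexapeptide substrate.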

[10] = test system: Human gammaherpesvirus 8; test: Ratio of Kcat to Km in KSHV protease at 3 uM; summary of the method: as §1
[11] = test system: T1, Capsid scaffolding protein (Human herpesvirus 8 type P (isolate GK18) (HHV-8) (Kaposi'ssarcoma-associated herpesvirus)), Q2HRB6 [M197D]; test: Inhibition of KSHV protease M197D mutant at 170 uM by 1H-15N-HSQC NMR; details: Human gammaherpesvirus 8
T1 sequence (whole entry): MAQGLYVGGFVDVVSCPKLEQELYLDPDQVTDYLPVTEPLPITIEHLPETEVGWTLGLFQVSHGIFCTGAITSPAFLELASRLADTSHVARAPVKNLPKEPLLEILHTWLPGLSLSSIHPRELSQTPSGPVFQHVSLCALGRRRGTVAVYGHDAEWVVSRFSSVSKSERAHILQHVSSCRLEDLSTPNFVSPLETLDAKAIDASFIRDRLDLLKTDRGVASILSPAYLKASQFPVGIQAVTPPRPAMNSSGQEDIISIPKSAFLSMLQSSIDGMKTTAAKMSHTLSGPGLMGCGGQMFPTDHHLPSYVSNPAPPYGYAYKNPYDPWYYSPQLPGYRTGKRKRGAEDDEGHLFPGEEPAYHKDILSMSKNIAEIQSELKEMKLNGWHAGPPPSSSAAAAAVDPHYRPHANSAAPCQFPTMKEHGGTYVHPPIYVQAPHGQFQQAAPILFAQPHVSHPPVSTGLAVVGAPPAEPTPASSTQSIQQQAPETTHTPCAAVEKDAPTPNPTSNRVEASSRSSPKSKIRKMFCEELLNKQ

[12] = test system: Human gammaherpesvirus 8; test: Activity at KSHV protease at 7 uM; summary of the method: as §1
[13] = test system: Human gammaherpesvirus 8; test: Inhibition of KSHV protease dimerization at 30 uM by size exclusion chromatography
[14] = test system: Human gammaherpesvirus 8; test: Activity at KSHV protease at 5 uM; summary of the method: as §1
[15] = test system: Human gammaherpesvirus 8; test: Ratio of Kcat to Km for KSHV protease at 1 uM; summary of the method: as §1
[16] = test system: Human gammaherpesvirus 8; test: Ratio of Kcat to Km in KSHV protease at 7 uM; summary of the method: as §1
[17] = test system: Human gammaherpesvirus 8; test: Activity at KSHV protease at 1 uM; summary of the method: as §1
[18] = test system: Human gammaherpesvirus 8; test: Induction of KSHV protease Trp109 mutant dimerization disruption up to 30 uM by size exclusion chromatography
[19] = test system: Human gammaherpesvirus 8; test: Activity at KSHV protease at 10 uM; summary of the method: as §1
[20] = test system: Human gammaherpesvirus 8; test: Activity at KSHV protease at 3 uM; summary of the method: as §1

`O=C(O)c1ccc(NC(=O)c2ccccc2CC2CCCCC2)c(Cc2ccccc2)c1` showed an inhibition [1] of 14.8%.
`O=C(O)c1ccc(NC(=O)c2cccc(CC3CCCCC3)c2)c(Cc2ccccc2)c1` gave an IC50 [2] of 8.8 µM and an inhibition [1] of 56.6%.
`COC(=O)c1ccc(NC(=O)c2cccc(CC3CCCCC3)c2)c(Cc2ccccc2)c1` gave an inhibition [1] of 9.4%.
`O=C(O)c1ccc(NC(=O)c2cncc(CC3CCCCC3)c2)c(Cc2ccccc2)c1` showed an inhibition [1] of 7.9%.
Work on `COc1ccc(C(=O)Nc2ccc(C(=O)O)cc2Cc2ccccc2)cc1CC1CCCCC1` yielded an IC50 [2] of 16.4 µM and an inhibition [1] of 51.1%.
`O=C(O)c1ccc(NC(=O)c2ccc(CC3CCCCC3)cc2)c(Cc2ccccc2)c1` showed an inhibition [1] of 24%.
In the case of `Oc1c(Cl)cc(Cl)c(Cl)c1Cc1c(O)c(Cl)cc(Cl)c1Cl`, the inhibition [3] is reported as “Active” and the inhibition [4] is reported as “inactive”.
In the case of `O=C(O)c1ccc(NC(=O)c2ccc(CC3CCCCC3)nc2)c(Cc2ccccc2)c1`, the inhibition [1] is reported as 10%.
With `O=C(O)c1ccc(NC(=O)c2cccc(CC3CCCCC3)n2)c(Cc2ccccc2)c1` the kcat/Km [5] was 153 M⁻¹ s⁻¹, the inhibition [6] was “Active” and the kcat/Km [7] was 398 M⁻¹ s⁻¹. The Activity [8] was “Active”, the inhibition [9] was 92% and the kcat/Km [10] was 673 M⁻¹ s⁻¹. For the same compound, the inhibition [3] was “inactive”, the inhibition [4] was “inactive” and the inhibition [11] was “Active”. For the same compound, the Km [12] was 23.9 µM, the inhibition [13] was “Active” and the Km [14] was 21.2 µM. It also gave a kcat/Km [15] of 997 M⁻¹ s⁻¹, a kcat/Km [16] of 280 M⁻¹ s⁻¹ and a Km [17] of 13.6 µM. The inhibition [1] was 82.7%, the Activity [18] was “inactive” and the Km [19] was 27.4 µM. The Km [20] was 16.5 µM.
